Source: PubChem BioAssay
NPY-Y1 antag: antagonists of human neuropeptide Y receptor Y1; P25929; HEK293-CNG Y1 cells, membrane potential fluorescence; NPY at EC95, then isoproterenol; inhibition, % at 3.6 µM; hit rate 1% among 200,000; AID 1040;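 active = inhibition above the campaign mean inhibition of all tested compounds plus 3 SD, cut at about 20% in these data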;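 note: 0% = DMSO wells given NPY plus isoproterenol and 100% = isoproterenol alone without NPY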
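Material: HEK293 cells with Y1 receptor plus CNG channel; times: compound incubation 1 h at room temperature, readout 45 min post-stimulation; signal: fluorescence, membrane potential probe; read-out basis: fluorescence ratio normalized to % inhibition between controls; benchmarks: full-block control isoproterenol-only wells, zero-block control NPY plus isoproterenol wells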
NPY2 pot ag: potentiates or activates human NPY-Y2 receptor; P49146; cells expressing NPY-Y2, potentiator/agonist read-out; activation, % at 3.6 µM; hit rate 0.45% among 220,000; AID 1359; in the data active = activation above about 27%;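 note: cells stimulated with NPY near EC25 plus isoproterenol at EC100; 0% = vehicle plus submaximal agonist and 100% = vehicle plus saturating agonist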
PGE2 EP2 inh: inhibitors of human EP2 prostaglandin E2 receptor. AID 1422. inhibition, % at 25 µM. C6 glioma cells expressing human EP2, cAMP TR-FRET; cells stimulated with saturating PGE2. hit rate 0.52% among 260,000;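 active = percent inhibition above 40 after rounding to a whole number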;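 note: rat C6 glioma host cells with rolipram phosphodiesterase inhibitor present; the protocol text gives 20 µM as final concentration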
Target sequence (P43116 whole entry, looked up): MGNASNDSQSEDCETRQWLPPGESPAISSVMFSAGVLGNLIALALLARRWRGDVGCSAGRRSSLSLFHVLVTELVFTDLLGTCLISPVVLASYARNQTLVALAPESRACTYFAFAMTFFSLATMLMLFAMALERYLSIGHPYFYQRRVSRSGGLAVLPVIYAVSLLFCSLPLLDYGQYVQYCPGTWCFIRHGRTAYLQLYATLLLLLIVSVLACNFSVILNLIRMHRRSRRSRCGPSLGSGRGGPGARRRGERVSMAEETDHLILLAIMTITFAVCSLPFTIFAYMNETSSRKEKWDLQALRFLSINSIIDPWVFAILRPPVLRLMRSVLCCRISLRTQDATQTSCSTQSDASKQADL
EP2 modulator: modulates human prostaglandin E2 receptor EP2 signaling; hit rate 0.83% among 260,000; EP2-expressing cells, cAMP HTRF FRET, PGE2 co-stimulation; P43116; AID 940; induction, % at 25 µM;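 active = compounds whose cAMP rise, as percent of the full-agonist control response, exceeds 60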;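 note: rat C6 glioma line stably carrying human EP2 under a CMV promoter; the protocol text gives 20 µM as final concentration; 100% = response of wells given 1 µM PGE2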
NPY-Y2 antag: NPY-Y2 (human) receptor antagonism; NPY-Y2 expressing cells, antagonist mode; inhibition, % at 2.7 µM; hit rate 0.99% among 140,000; in the data active = inhibition above about 17%;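 note: 0% = vehicle with agonist challenge and 100% = reference antagonist with challenge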
NPY1 pot ag: human NPY-Y1 potentiation or agonism, primary screen; P25929; hit rate 0.37% among 220,000; NPY-Y1 expressing cells, potentiator/agonist activation; activation, % at 3.6 µM; AID 1304; in the data active = activation above about 33%, passing the limit was not always enough;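 note: cells stimulated with NPY at EC10 then isoproterenol at EC100; 0% = low agonist plus stimulus and 100% = saturating agonist plus stimulus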
NPY1 antag ctr: counter-screen for NPY-Y2 antagonists: human NPY-Y1 antagonism | shares compounds with NPY-Y2 antag | cell-based NPY-Y1 antagonism counterscreen | inhibition, % at 3.6 µM | hit rate 19% among 710; in the data active = inhibition above about 20%;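 note: cells challenged with NPY then isoproterenol with cAMP sensed through a CNG channel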
NPY2 antag conf: confirmation of human neuropeptide Y receptor Y2 antagonists. shares compounds with NPY-Y2 antag. HEK293 NPY-Y2 CNG channel, membrane potential fluorescence. inhibition, % at 2.8 µM. hit rate 32% among 710. AID 1257;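 active = mean inhibition of triplicate wells above the hit cutoff set in the primary screen, cut at about 17% in these data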;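 note: 0% = DMSO with NPY challenge and 100% = BIIE0246 high control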
* marks the source's active call; other numbers are inactive results; . = not tested or not shown. In the library only some 2.8% were active in any assay of this set; here they are far more common.

SMILES | NPY-Y1 antag | NPY2 pot ag | PGE2 EP2 inh | EP2 modulator | NPY-Y2 antag | NPY1 pot ag | NPY1 antag ctr | NPY2 antag conf
CCOC(=O)c1nn(-c2ccc(Cl)cc2)c2nnc(Cc3ccccc3)c(=O)n12 | -1 | -14 | 7 | 20 | 4 | 5 | . | .
COc1cccc(OC)c1C(=O)Nc1nc2ccc(NC(C)=O)cc2s1 | . | . | 13 | -52 | . | . | . | .
CCc1ccccc1NC(=O)Cn1cccc1C1=NC(c2ccccc2)CO1 (centres undefined) | 5 | 5 | 5 | 42 | 6 | -15 | . | .
Cc1cc2ccccc2n2c(SCc3cc(=O)[nH]c4ccccc34)nnc12 | . | . | 5 | 17 | . | . | . | .
Cc1cc2ncn(C(=O)c3c(-c4ccccc4)noc3C)c2cc1C | 8 | -2 | 12 | 38 | 20* | -5 | 9 | 9
Cc1ccc(NC(=S)NCc2ccc3c(c2)OCO3)cc1C | 12 | -25 | 8 | -26 | 18* | -14 | 15 | 18*
O=C(CCc1nc(-c2ccccc2)c(-c2ccccc2)o1)OCc1ccc(Br)cc1 | 5 | -16 | 6 | 48 | 18* | -8 | 12 | 20*
COc1ccc2[nH]c(=O)c(CN(Cc3cccs3)Cc3nnnn3C(C)(C)C)cc2c1 | 6 | -13 | 8 | 55 | 12 | -13 | . | .
Cc1cc(C)c(NC(=O)COC(=O)CSc2ccc(Br)cc2C)c(C)c1 | 6 | 1 | 8 | 21 | 18* | 3 | 6 | 7
COC(=O)c1ccc(COC(=O)c2ccc(N(C)C)cc2)cc1 | 8 | -5 | 14 | -12 | 20* | -46 | 4 | 10
COc1ccccc1C/C(N)=N/OC(=O)COc1ccccc1C | 2 | -19 | 11 | 1 | 28* | -32 | 6 | 4
Cc1ccccc1NC(=O)c1cccc2nc3ccccc3nc12 | -6 | 6 | . | 38 | 19* | 20 | -2 | -4
Cc1cccc(COCC(CC(C)C)N2CCN(C(=O)c3ccc(C(C)(C)C)cc3)CCC2=O)c1 (centres undefined) | 10 | -5 | 8 | 53 | 19* | -40 | 17 | 11
COc1ccc(CN(C(=S)Nc2ccccc2)C2CC(=O)N(c3ccc(F)cc3)C2=O)cc1 (centres undefined) | -17 | 19 | 7 | -3 | -3 | 12 | . | .
CN(C)S(=O)(=O)c1ccc(N2CCCC2)c(C(=O)NC(c2ccccc2)c2ccccc2)c1 | 13 | -15 | 1 | 21 | 23* | 8 | 16 | 9
Cc1c(C(=O)Nc2nc3ccccc3[nH]2)oc2ccc(Br)cc12 | -1 | -19 | 5 | 5 | 19* | -6 | 12 | 14
CCOC(=O)C(C(C)=O)C(c1ccc(OCCC(C)C)cc1)C(C(C)=O)C(=O)OCC (centres undefined) | 18 | -3 | 7 | 48 | 22* | -22 | 13 | 7
CCN(c1ccccc1)P(=O)(Nc1ccccc1)Nc1ccccc1 | . | -19 | 2 | 23 | . | -10 | . | .
CCOC(=O)c1cc2sccc2n1CC(=O)NC1CCCC1 | . | . | 25 | -12 | . | . | . | .
CCc1cccc(CC)c1NC(=O)Cn1c(-c2ccccc2Cl)nc2ccccc21 | 8 | -4 | 2 | -16 | 24* | -2 | 13 | 11
Cc1ccc(CS/C(Nc2ccccc2C)=C(\C#N)C(=O)NCc2ccco2)c(C)c1 | 17 | -12 | 2 | 29 | 4 | -4 | . | .
N=c1c(C(=O)NCc2ccco2)cc2c(=O)n3ccccc3nc2n1Cc1ccccc1 | 8 | 2 | 25 | 34 | 24* | 5 | 13 | 12
Cc1nc(NCCc2ccc(F)cc2)c(C#N)c(C)c1[N+](=O)[O-] | 1 | 4 | 16 | 22 | 1 | -12 | . | .
O=C(CSCc1nc2ccccc2[nH]1)N1CCN(c2ccc(F)cc2)CC1 | -6 | 13 | 26 | 6 | -2 | -4 | . | .
C=CCOc1ccc2ccccc2c1/C=N/O | 17 | -7 | 11 | -32 | 20* | -29 | 7 | 7
CCNc1ccc2noc3c2c1C(=O)c1ccccc1-3 | 15 | 49* | 16 | 40 | 45* | 72* | 15 | 8
COc1ccc(-n2c(CSc3nc(C)cc(C)n3)nnc2SCC(=O)N2CCCCC2C)cc1 (centres undefined) | . | . | 10 | -26 | . | . | . | .
COc1ccc2nc(SCC(=O)Nc3ccccc3Cl)c(C)cc2c1 | . | . | 12 | 11 | . | . | . | .
